Only some compounds are listed: those with a hit (about 4.1% of all), similar ones and a draw of the others.
MrgX1 antagonist: human MrgX1 receptor antagonism, primary screen; B-score at 10 µM; Q96LB2; AID 588676; hit rate 1.3% among 310,000; MRGX1-HEK293 calcium flux, Fluo-4, BAM8-22 antagonism; stronger effect = lower value;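 active = calcium-response B-score plate-corrected more than 3 library SD below zero, starting fluorescence within 5 deviations, no agonist response on first addition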;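 also: peak minus trough fluorescence over baseline after final BAM8-22 challenge near maximal dose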
Target sequence (Q96LB2 whole entry, looked up): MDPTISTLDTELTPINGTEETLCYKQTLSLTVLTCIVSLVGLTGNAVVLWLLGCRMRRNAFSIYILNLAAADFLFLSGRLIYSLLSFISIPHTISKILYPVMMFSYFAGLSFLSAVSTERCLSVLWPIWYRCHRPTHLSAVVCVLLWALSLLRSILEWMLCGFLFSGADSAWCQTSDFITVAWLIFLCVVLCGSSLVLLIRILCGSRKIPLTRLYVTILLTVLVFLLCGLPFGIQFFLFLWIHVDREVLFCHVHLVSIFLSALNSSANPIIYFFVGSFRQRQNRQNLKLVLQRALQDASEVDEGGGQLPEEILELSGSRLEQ
RGS4 pot: RGS4 potentiation or activation. B-score at 10 µM. hit rate 0.92% among 310,000. HEK293 M3R/inducible RGS4, carbachol calcium flux Fluo4; stronger effect = lower value. AID 463111;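 active = B-score of the integrated calcium signal more than 4 SD below the library mean, with starting fluorescence not abnormally high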;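 also: negative B-score means reduced calcium response which marks RGS4 activation or potentiation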
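System – HEK293 FlpIn-TREx cells, stable M3R, doxycycline-inducible RGS4 · Reagent – ECmax carbachol challenge · Times – compound preincubation 20 min at room temperature before agonist · Technique – Fluo4 fluorescence kinetic imaging of calcium · Measure – B score of integrated Fluo4 ratio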
MrgX1 allo act: human MrgX1 positive allosteric modulation, primary screen | Q96LB2 | MrgX1-HEK293, Fluo-4 calcium flux, FDSS; stronger effect = higher value | B-score at 10 µM | hit rate 0.63% among 310,000 | AID 588675;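 active = plate-corrected calcium response at least 3 library SD above typical, normal starting fluorescence, not activating the receptor alone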;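 also: compound read alongside a low EC10 to EC30 dose of BAM8-22 agonist; peak minus trough fluorescence over baseline measured at the second addition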
Kir21 block: Kir2.1 (mouse) channel inhibition; P35561; HEK293-Kir2.1, FluxOR thallium flux fluorescence; stronger effect = lower value; B-score at 10 µM; hit rate 0.85% among 310,000; AID 1672;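 active = fluorescence ratio B-score at or below minus 3 SD of library scores, with starting-brightness B-score within 2 SD, cut at about -4.2 in these data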;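 also: channel flux triggered by added potassium and thallium sulfate stimulus; B-score of peak minus minimum fluorescence over baseline after thallium stimulus; more negative B-score means stronger Kir2.1 block with less thallium influx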
RGS4 inh: inhibitors of human RGS4; hit rate 0.45% among 310,000; AID 463165; B-score at 10 µM; P49798; HEK293 M3R/RGS4 inducible, Fluo-4 calcium flux; stronger effect = higher value; triggered by carbachol at its EC20;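 active = B-score, a plate-corrected calcium signal, over three deviations above library mean, with baseline fluorescence within five deviations of library mean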;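 also: RGS4 expression induced by doxycycline in cells with stable M3 receptor; B-score is computed from the integrated fluorescence ratio over baseline after carbachol; higher B-score means a larger calcium signal and so more RGS4 inhibition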
Target sequence (P49798 whole entry, looked up): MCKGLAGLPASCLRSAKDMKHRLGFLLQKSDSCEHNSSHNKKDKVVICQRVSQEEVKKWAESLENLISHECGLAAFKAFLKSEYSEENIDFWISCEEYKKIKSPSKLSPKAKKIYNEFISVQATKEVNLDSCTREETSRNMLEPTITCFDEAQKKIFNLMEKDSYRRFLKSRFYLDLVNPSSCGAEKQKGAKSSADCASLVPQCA
MrgX1 ag: human MrgX1 receptor agonism, primary screen | Q96LB2 | MrgX1-HEK293 cells, Fluo-4 calcium fluorescence, agonist mode; stronger effect = higher value | B-score at 10 µM | hit rate 0.44% among 310,000 | AID 588627;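 active = calcium response B-score plate-corrected fluorescence ratio at least 3 library SD, with starting fluorescence B-score inside 5 SD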
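Material: MrgX1-expressing HEK293 cells; input: 15,000 cells per well; doses: test compound given as first of three sequential additions; schedule: overnight plating before 1 h dye loading; technique: Fluo-4 NW calcium-flux fluorescence, kinetic read; evaluation: baseline-normalised fluorescence change ratio, B-scored; control set: plate-wise positive and negative controls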
MrgX1 ant reconf: confirmation of human MrgX1 receptor antagonists | AID 602420 | remaining BAM8-22 calcium response % of control (stronger effect = lower value), % at 10 µM | hit rate 19% among 2,300 | shares compounds with MrgX1 antagonist | MrgX1-HEK293, BAM8-22 calcium flux, Fluo-4; stronger effect = lower value;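 active = remaining agonist calcium response no higher than 100% minus 3 SD of agonist-only control wells, with starting fluorescence near control levels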;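 also: agonist BAM8-22 given at a near maximal EC90 to ECmax level; peak minus minimum fluorescence divided by baseline after agonist addition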
HEK293 Ca flux: MrgX1 antagonist counter-screen hit in parental HEK293 cells; shares compounds with MrgX1 antagonist; AID 624111; hit rate 2% among 4,000; fluorescence ratio F(max-min)/F0 at 10 µM; Fluo-4 calcium fluorescence, FDSS;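 active = duplicate-averaged calcium fluorescence ratio at least three times the standard deviation of buffer wells, a nonspecific response in parental cells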
HEK293 Ca counter: MrgX1 allosteric activator counter-screen hit in parental HEK293 cells | shares compounds with MrgX1 antagonist | parental HEK293 calcium flux, Fluo-4 fluorescence ratio; stronger effect = higher value | fluorescence ratio F(max-min)/F0 at 10 µM | hit rate 0.4% among 4,000 | AID 624114;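 active = calcium fluorescence ratio, averaged over duplicates, at least 3 SD of the buffer-well ratio, meaning a nonspecific response in receptor-free cells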;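 also: untransfected parental HEK293 lacking MrgX1 used as counterscreen for MrgX1 allosteric activators; fluorescence change taken during the second addition on a kinetic imager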
HEK293 Ca cntr2: activity in parental HEK293 cells lacking MrgX1 receptor | shares compounds with MrgX1 antagonist | Fluo-4 calcium fluorescence (FDSS); stronger effect = higher value | fluorescence ratio F(max-min)/F0 at 10 µM | hit rate 8.7% among 4,000 | AID 624115;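 active = calcium fluorescence ratio at least three times the spread of buffer wells, meaning a non-specific response in parental cells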
* hit, by the source's call; i = inactive; · = not tested or not shown.

SMILES | MrgX1 antagonist | RGS4 pot | MrgX1 allo act | Kir21 block | RGS4 inh | MrgX1 ag | MrgX1 ant reconf | HEK293 Ca flux | HEK293 Ca counter | HEK293 Ca cntr2
N#CCSc1nnc(Cc2ccc3c(c2)OCO3)o1 | -5.38* | i | i | 0.37 | i | i | i | i | i | i
O=C(COc1cc(Cl)ccc1Cl)Nc1nnc(C2CC2)s1 | -4.56* | i | i | 0.31 | i | i | i | i | i | i
COC(=O)C1(C)NC(c2ccccc2C)C2C(=O)N(c3ccccc3)C(=O)C21 (centres undefined) | i | i | i | 2.14 | i | i | · | · | · | ·
Cc1ccc(C)c(NS(=O)(=O)c2ccc3[nH]c(=O)oc3c2)c1 | -5.26* | i | i | 1.29 | i | i | i | i | i | i
Nc1nonc1-n1nnc(C(=O)N/N=C/c2cccc(O)c2)c1CN1CCCC1 | i | i | i | -0.46 | i | i | · | · | · | ·
Cc1ccc(C(=O)c2c[nH]c3c(F)cc(F)cc3c2=O)cc1 | -6.78* | i | i | 0.73 | i | i | i | i | i | i
O=C(N/N=C\c1ccc(F)cc1)c1ccc(F)cc1 | i | i | i | 0 | i | i | · | · | · | ·
O=C1C2C3C=CC(CC3)C2C(=O)N1/N=C/c1ccc(O)cc1 (centres undefined) | i | i | i | 0.88 | i | i | · | · | · | ·
Cc1cc2c(c(N3CCOCC3)n1)C(=O)OC2 | i | i | i | -0.37 | i | i | · | · | · | ·
CCOc1ccccc1NC1=NCC(=O)N1Cc1ccc(F)cc1 | i | i | i | -0.7 | i | i | · | · | · | ·
CCc1ccccc1NC(=O)[C@@H]1CCC(=O)N1C1OC(=O)c2ccccc21 (some centres undefined) | -8.13* | i | i | -1.28 | i | i | 84.9%* | i | i | i
Fc1ccc(COc2ccccc2C(=S)N2CCCC2)cc1 | -5.4* | i | i | -2.77 | i | i | i | i | i | i
CCc1cccc2cc3c(N)c(C(=O)Nc4ccc(S(=O)(=O)N5CCCC5)cc4)sc3nc12 | -9.7* | i | i | 0.11 | i | i | i | 0.408* | i | i
COC(=O)c1c(N)sc(C(C)=O)c1C | -8.36* | i | i | 0.61 | i | i | i | i | i | i
CCN1C(=O)/C(=C2/Sc3ccccc3N2CC)SC1=S | i | i | i | -1.56 | i | i | · | · | · | ·
COc1ccc(/C=N/NC(=O)c2cc[n+]([O-])cc2)cc1 | i | i | i | 0.62 | i | i | · | · | · | ·
COc1ccc(NC(=O)CSc2nnc(CN3CCOCC3)n2C)cc1Cl | -7.05* | i | i | -0.44 | i | i | i | i | i | i
O=C(Nc1cccnc1)Nc1ccc(F)c(Cl)c1 | -5.21* | i | i | 0.71 | i | i | 69.0%* | i | i | i
COC(=O)c1cc(C#N)c(OC)nc1C | -5.14* | i | i | 0.13 | i | i | i | i | i | i
CCCc1nnc(SCc2ccc(OCC)cc2)n1N | -4.53* | i | i | -0.37 | i | i | i | i | i | i
CC(=O)Oc1c(Sc2ccccc2[N+](=O)[O-])c(C)nn1C(C)(C)C | i | i | i | 0.05 | i | i | · | · | · | ·
CCOC(=O)CC1C(=O)NCCN1S(=O)(=O)c1ccc(Cl)cc1Cl (centres undefined) | -6.93* | i | i | -0.53 | i | i | i | i | i | i
CCN(CC)CCCN=C1N[C@@H](c2ccccc2)C(C(=O)OC)=C(C)N1CC | i | i | i | 0 | i | i | · | · | · | ·
COc1ccccc1C1C(C#N)=C(N)N(c2cccnc2)C2=C1C(=O)CC(C)(C)C2 (centres undefined) | -8.78* | i | i | -1.18 | i | i | i | i | i | i
Cc1csc(NC(=O)Cc2ccc(Br)cc2)n1 | i | i | i | 0.47 | i | i | · | · | · | ·
SMILES | MrgX1 antagonist | RGS4 pot | MrgX1 allo act | Kir21 block | RGS4 inh | MrgX1 ag | MrgX1 ant reconf | HEK293 Ca flux | HEK293 Ca counter | HEK293 Ca cntr2
CCc1cc(=O)oc2cc(C)c(CN3CCCC3)c(O)c12 | i | i | i | 1.2 | i | i | · | · | · | ·
Cc1ccc(CNc2nc(-c3cccnc3)nc3ccccc23)cc1 | i | i | i | 0.68 | i | i | · | · | · | ·
CCn1c2ccccc2c2c3ncc4cccn4c3ccc21 | -5.79* | i | i | -0.28 | i | i | 78.1%* | i | i | i
Cc1ccc(NC(=O)Nc2ccc(F)c(Cl)c2)cc1 | -6.84* | i | i | 0.41 | i | i | 61.8%* | i | i | i
CCn1c(SCC(=O)N2CCOCC2)nc2c(c1=O)SC(C)C2 (centres undefined) | i | i | i | -0.32 | i | i | · | · | · | ·
CCCCNC(=S)Nc1ccc(SC(F)F)cc1 | -6.93* | i | i | 1.2 | i | i | i | i | i | i
CCOC(=O)c1cnc2c(-c3ccccc3)cnn2c1C | -5.05* | i | i | 1.78 | i | i | i | i | i | i
Cc1ccc(N2CN(Cc3ccco3)CNC2=S)c(C)c1 | -6.25* | i | i | 2.08 | i | i | i | i | i | i
N#C/C(=C\c1ccco1)c1nc2ccccc2s1 | i | i | i | 0.04 | i | i | · | · | · | ·
C=CCOc1ccc(C2C(C(=O)c3ccco3)=C(O)C(=O)N2c2nnc(C)s2)cc1 (centres undefined) | -5.03* | i | i | -1.47 | i | i | i | i | i | i
CCN(CC)C(=O)c1ccc(S(=O)(=O)Cc2ccc(C)cc2)c([N+](=O)[O-])c1 | i | i | i | -0.79 | i | i | · | · | · | ·

Compound activity deposited in PubChem by Johns Hopkins Ion Channel Center.
